Source: ChEMBL document CHEMBL3232958, “Antiproliferative and uncoupling effects of delocalized, lipophilic, cationic gallic acid derivatives on cancer cell lines. Validation in vivo in singenic mice” (J Med Chem, 2014)
Calls of active or inactive are those of the source. No cut-off for these calls is given here.

How the values were obtained:
[1] = test system: TA3/Ha; assay: Induction of NAD(P)H oxidation in mouse TA3/Ha cells assessed as reduction of NAD(P)H/NAD(P)+ ratio at 12 uM by spectrofluorometer analysis; type: functional, cell-based
Summary of the method: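 Intact TA3 tumour cells, 2.5 mg protein/mL, in PBS pH 7.4 with 2.5 mM glutamine as substrate. Stirred and thermostatted at 25 °C. NAD(P)H autofluorescence (ex 340, em 420 nm) recorded as a time course by spectrofluorometer. Rotenone, FCCP or cation added during the trace.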

[2] = Cytotoxicity against mouse multidrug-resistant TA3-MTX-R cells after 48 hrs by neutral red assay; type: functional, cell-based
Summary of the method: (§1)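 Neutral red uptake after 48 h exposure at 37 °C, 5% CO2. Seeding: 1 × 10^5 cells/mL for TA3, TA3-MTX-R and CCRF-CEM; 4 × 10^4 cells/mL for MM3MG. Dye at 100 μg/mL for 2 h, then ethanol/acetic acid extraction and absorbance at 540 nm. IC50 from variable-slope sigmoidal dose–response fit; at least three independent experiments in triplicate, mean ± SEM.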

[3] = test system: CCRF-CEM; assay: Cytotoxicity against human CCRF-CEM cells after 48 hrs by neutral red assay; type: functional, cell-based; summary of the method: as §1
[4] = Cytotoxicity against mouse MM3MG cells after 48 hrs by neutral red assay; type: cell-based; summary of the method: as §1
[5] = Cytotoxicity against mouse TA3/Ha cells after 48 hrs by neutral red assay; type: functional, cell-based; summary of the method: as §1
[6] = Uncoupling respiration effect in mouse TA3-MTX-R cells after 2 mins by polarographic analysis in presence of FCCP; type: functional
Summary of the method: (§2)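 Polarographic respiration of digitonin-permeabilized cells (0.013 μg/mg protein; 2.5 mg protein/mL) in PBS pH 7.4 with 10 mM succinate and 1 μg/mL oligomycin. Cations added in 3 μL DMSO. Atractyloside 5 nmol/mg protein was added before succinate. FCCP added at the end: 0.15 μM for TA3, 0.25 μM for TA3-MTX-R. Slope and K0.5 taken from log–log linear regression; at least three experiments.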

[7] = test system: TA3/Ha; assay: Increase of oxygen consumption in mouse TA3/Ha cell mitochondria using glutamate and malate as substrate at 10^-4 M after 2 mins by polarographic analysis; type: functional
Summary of the method: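 Clark electrode polarography of isolated mitochondria (1.0 mg/mL) at 25 °C. Medium: sucrose/KCl, 3 mM phosphate, Hepes pH 7.0, 2 mM MgCl2. Substrates 2 mM glutamate + 2 mM malate; 0.5 mM ADP, oligomycin and KCN also used.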

[8] = test system: TA3/Ha; assay: Induction of apoptosis in mouse TA3/Ha cells assessed as caspase 3 activation at 0.5 uM after 24 hrs by Western blot analysis; type: functional, cell-based
Summary of the method: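 Caspase 3 measured by Western blot. RIPA lysates, 50 μg protein run on 12% SDS–PAGE. Anti-caspase 3 (1:1000) and tubulin loading control (1:10000) overnight at 4 °C; HRP secondary for 2 h. ECL detection and densitometry.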

[9] = test system: TA3/Ha; assay: Reduction of ATP level in mouse TA3/Ha cells at 1 to 20 uM after 2 hrs by CellTiter-Glo luminescent assay; type: functional, cell-based
Summary of the method: (§3)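 CellTiter-Glo luminescence on 2 × 10^5 cells/mL incubated with cation for 2 h. Aliquot held 10 min at room temperature in the dark before reading; at least three experiments.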

[10] = test system: TA3/Ha; assay: Induction of apoptosis in mouse TA3/Ha cells assessed as early stage apoptotic cells at 0.5 uM after 24 to 48 hrs using annexin V/propidium iodide staining by flow cytometry; type: functional, cell-based
Summary of the method: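 Annexin V-FITC/PI flow cytometry on 1 × 10^5 cells/mL treated for 24 and 48 h at 37 °C, 5% CO2. 5 min staining at room temperature; 5000 events recorded. Early apoptosis scored as annexin V+/PI−. Staurosporine 10 μM as positive control; at least three experiments, ANOVA with Bonferroni test.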

[11] = test system: TA3/Ha; assay: Reduction of ATP level in mouse TA3/Ha cells after 2 hrs by CellTiter-Glo luminescent assay; type: functional, cell-based; summary of the method: as §3
[12] = test system: TA3/Ha; assay: Cytotoxicity against mouse TA3/Ha cells up to 24 hrs by lactate dehydrogenase assay; type: functional, cell-based
Summary of the method: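 LDH release measured with a kit on 2 × 10^5 cells/mL incubated at 37 °C, 5% CO2, 90% humidity. Supernatant taken after centrifugation at 600g for 3 min, then 30 min with reaction mix at room temperature; absorbance read at 450 nm.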

[13] = Uncoupling respiration effect in mouse TA3/Ha cells after 2 mins by polarographic analysis in presence of FCCP; type: functional; summary of the method: as §2
[14] = Toxicity in mouse TA3/Ha cells assessed as cell membrane integrity after 24 hrs using propidium iodide by flow cytometry; type: cell-based; settings: 2 to 4 h, in the assay text read “after 2 to 4 hrs” for “after 24 hrs”
Summary of the method: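 Membrane integrity by PI uptake on flow cytometry. Cells were seeded, grown for 24 h at 37 °C, 5% CO2, then given fresh medium with cation for 2 and 4 h before PI was added. Mean ± SEM of at least three experiments.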

[15] = test system: TA3/Ha; assay: Decrease of mitochondrial transmembrane potential in mouse TA3/Ha cell mitochondria at 0.2 nmol after 5 mins by safranin and JC-1 staining; type: functional
Summary of the method: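 Mitochondria isolated from TA3/Ha tumour cells (washed, BSA-free), 1.0 mg/mL protein. Safranin 20 μM, read 5 min; then 2 mM glutamate + 2 mM malate, read 5 min; then cation added. ΔΨm followed as ΔA511−533nm spectrophotometrically.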

Row | Compound | IC50 [2] | IC50 [3] | IC50 [4] | IC50 [5] | also measured
1 | C=C(C)[C@H]1Cc2c(ccc3c2O[C@@H]2COc4cc(OC)c(OC)cc4[C@@H]2C3=O)O1 |  |  |  |  | Activity [1]: Active
2 | O=C(O)c1cc(O)c(O)c(O)c1 [GALLIC ACID] | 160 µM | > 200 µM | > 200 µM | 163 µM | 
3 | O=C(OCCCCCCCC[P+](c1ccccc1)(c1ccccc1)c1ccccc1)c1cc(O)c(O)c(O)c1.[Br-] | 14.4 µM | 34.6 µM | 29.4 µM | 13.4 µM | K0.5 [6]: 1.91 ×10⁻⁴ M; Activity [7]: Active; Activity [8]: inactive; Activity [9]: Active; Activity [10]: Active; Activity [11]: Dose-dependent effect; Activity [12]: Active; K0.5 [13]: 2.25 ×10⁻⁴ M; Activity [14]: Non-toxic
4 | CCCCCCCCOC(=O)c1cc(O)c(O)c(O)c1 [OCTYL_GALLATE] | 29.8 µM | 58.5 µM | > 200 µM | 35.9 µM | 
5 | N#CC(C#N)=NNc1cccc(Cl)c1 |  |  |  |  | Activity [15]: Active
